Source: PubChem BioAssay (several laboratories)
GRIN3A LBD mod: modulators (binders) of human NR3A ligand-binding domain; NR3A LBD differential scanning fluorimetry, Tm shift; 0% = protein alone, 100% = glycine-bound protein; Tm shift relative to glycine control, % at 25 µM; hit rate 2.5% among 340,000;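 active = melting temperature shift of at least 10% of the positive control shift, at one fixed dose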
ADAM10 inh: inhibits human ADAM10. O14672. recombinant ADAM10, EDANS/DABCYL FRET peptide cleavage, 3 h. inhibition, % at 7 µM. hit rate 0.62% among 370,000. AID 720582;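 active = inhibition above a per-campaign cutoff equal to the mean of compounds falling between control-based bounds plus 3 SD, cut at about 20% in these data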;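 also: 0% = DMSO wells while the 100% control is not disclosed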
Target sequence (O14672 214-748 limits assumed): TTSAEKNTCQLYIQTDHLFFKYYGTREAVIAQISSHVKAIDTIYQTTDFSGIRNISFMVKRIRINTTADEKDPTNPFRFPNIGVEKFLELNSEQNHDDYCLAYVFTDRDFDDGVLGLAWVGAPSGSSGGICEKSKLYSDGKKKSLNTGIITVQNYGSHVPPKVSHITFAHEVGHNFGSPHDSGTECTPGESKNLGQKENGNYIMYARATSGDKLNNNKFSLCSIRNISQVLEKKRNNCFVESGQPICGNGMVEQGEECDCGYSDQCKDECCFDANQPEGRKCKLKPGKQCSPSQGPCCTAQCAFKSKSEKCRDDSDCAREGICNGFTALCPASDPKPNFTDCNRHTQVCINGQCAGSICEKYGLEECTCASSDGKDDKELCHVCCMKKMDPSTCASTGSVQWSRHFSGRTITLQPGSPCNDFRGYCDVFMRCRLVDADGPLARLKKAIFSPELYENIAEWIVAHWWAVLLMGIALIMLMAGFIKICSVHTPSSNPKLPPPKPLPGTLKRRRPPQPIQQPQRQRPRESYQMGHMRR
ADAM17 inh: inhibits human ADAM17; recombinant ADAM17, EDANS/DABCYL FRET peptide cleavage; inhibition, % at 6.95 µM; hit rate 0.83% among 370,000;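 active = inhibition above the mean of compounds lying between control limits plus 3 SD, set per campaign, cut at about 8.5% in these data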;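 also: 0% = DMSO-only wells as the low control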
MT1-MMP act inh: inhibitors of human MT1-MMP activation; P50281; HT1080 RFP-PRO-GFP cells, GFP/RFP ratio fluorescence, overnight; percent of plate control window, DMSO zero; GFP/RFP ratio change, % at 20 µM; hit rate 0.061% among 360,000; AID 651647;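 active = GFP/RFP ratio change of at least 30% with cell ATP level not reduced by more than half and red fluorescence within 50% of control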
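Assay system – RFP-PRO-GFP reporter HT1080 cells · Compound dosing – single dose of 20 µM compound, 1% DMSO final · Incubation – overnight compound exposure at 37 °C · Measure – GFP/RFP fluorescence ratio · Benchmarks – DMSO wells and RFP-L50D-GFP cells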
MPTP inh: blocks calcium-induced mitochondrial swelling. AID 602449. isolated mouse mitochondria, Ca2+ swelling absorbance, 30 min. inhibition, % at 10 µM. hit rate 1.4% among 360,000;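 active = inhibition of 50% or more, scaled per plate between neutral and stimulator controls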;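 also: 0% = DMSO wells given calcium and 100% = 1 mM EGTA wells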
SKN-1 block: inhibitors of C. elegans SKN-1. inhibition, % at 21.8 µM. hit rate 0.49% among 360,000. C. elegans VP596 Pgst-4::GFP/RFP ratio, acrylamide-induced, 24 h;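 active = interference check ratio from 0.5 to 1.5 plus GFP to RFP signal ratio inhibition reaching or exceeding a fixed threshold, cut at about 30% in these data, passing the limit was not always enough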
ADAM10 confirm: confirmation of inhibitors of human ADAM10; shares compounds with ADAM10 inh; ADAM10 QFRET peptide cleavage, EDANS fluorescence; inhibition, % at 6.95 µM; hit rate 1% among 2,100;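 active = inhibition above about 20% chosen separately for each screening run, limit read from the data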;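 also: 0% = DMSO wells and 100% = marimastat wells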
ADAM17 counter: ADAM17 inhibition, counter-screen for ADAM10 exosite hits; hit rate 0.5% among 2,100; ADAM17 QFRET peptide cleavage, EDANS fluorescence; AID 743214; shares compounds with ADAM10 inh; inhibition, % at 6.95 µM;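 active = mean triplicate inhibition above the solvent-only control wells' mean plus 3 SD, cut at about 12% in these data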;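 also: 0% = DMSO wells and 100% = marimastat wells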
* hit, by the source's call; i = inactive; · = not tested or not shown. Only some compounds are listed: those with a hit (about 4.7% of all), similar ones and a draw of the others.

SMILES	GRIN3A LBD mod	ADAM10 inh	ADAM17 inh	MT1-MMP act inh	MPTP inh	SKN-1 block	ADAM10 confirm	ADAM17 counter
CCCCC(=O)N(C)c1c(CC)nc2c(OCc3ccccc3C)cccn12	·	-15	-7	-30	-1	13	·	·
CC(C)CC(NC(=O)c1ccc(Cl)cc1)C(=O)OCc1cc([N+](=O)[O-])cc2c1OCOC2 (configuration not stated)	-8	9	7	0	2	-1	·	·
CN1C(=O)c2cc(NC(=O)Nc3ccccc3F)ccc2OC[C@H]2O[C@@H](CC(=O)NCc3ccc(-c4ccccc4)cc3)CC[C@@H]21	·	30*	-8	·	·	·	22*	5
COc1ccc(S[C@]2(C(=O)N3CCCC3)CC(=O)N(C(=O)CCc3ccccc3)[C@@H]2c2ccc(OC)cc2)cc1	·	6	2	·	·	·	·	·
CC(=O)Nc1ccc(NC(=O)CSc2ccc(C(F)(F)F)cc2[N+](=O)[O-])cc1	-2	5	2	3	1	-3	·	·
CCN1CCN(c2ccc(NC(=O)c3ccc(C#N)cc3F)cc2Cl)CC1	2	-6	-5	2	5	-2	·	·
NC(=O)C(c1ccc(Cl)cc1)c1ccc(Sc2ccc(Cl)cc2)nn1 (configuration not stated)	-11	23*	4	0	1	-13	4	1
CC(=O)Nc1ccc(S(=O)(=O)Oc2ccccc2N2CCCCC2)cc1	-6	23*	8	-37	29	6	2	0
Cc1ccc(NC(=O)CN(C)C(=O)Cc2ccc(Cl)cc2Cl)cc1	-5	30*	6	5	1	2	1	0
Cc1cc(=O)oc(C)c1C(=O)NCc1ccccc1	0	6	0	-7	1	29	·	·
Nc1ncnc2nc(SCC(=O)Nc3ccccc3F)[nH]c12	-1	-10	-2	5	-1	13	·	·
COc1ccc(/C=N/NC(=O)Cc2csc(Nc3cccc(C(F)(F)F)c3)n2)c(OC)c1	8	25*	6	5	-11	3	9	3
Cc1ccc(NC(=O)CSc2n[nH]c(-c3ccncc3)n2)c(C)c1	-1	-2	-3	2	-1	-7	·	·
Cc1nn(C)cc1CNC(=O)Nc1ccc(Br)cc1Cl	-1	85*	2	4	9	11	-1	0
CC(C)C[C@H](NC(=O)c1[nH]cnc1C(=O)N[C@@H](C)c1ccccc1)C(=O)OC(C)(C)C	-24	24*	8	-16	-1	6	4	2
Cn1c(C(=O)Nc2ccc3c(c2)OCO3)cc2sccc21	-1	-3	-4	3	0	11	·	·
COC(=O)C(C)N(c1ccc(OC)cc1)S(C)(=O)=O (configuration not stated)	1	0	-8	1	0	3	·	·
O=C(NCc1ccc2c(c1)OCO2)c1ccc(S(=O)(=O)NCC2CCCO2)cc1 (configuration not stated)	3	2	-3	3	1	-31	·	·
Cc1ccc(S(=O)(=O)Nc2ccc(Cl)cc2)cc1NC(=O)c1cc2c(s1)CCCC2	12*	24*	10*	-1	36	-1	17	4
c1ccc(Oc2nc(-c3cccnc3)nc3ccccc23)cc1	-1	5	1	-9	2	14	·	·
COc1ccc(S(=O)(=O)NC(C)C(=O)Nc2cccc(C(C)=O)c2)cc1 (configuration not stated)	1	31*	6	0	-4	6	0	1
CC(=O)Nc1sc(N/N=C/c2ccc(O)cc2)nc1-c1ccc(C)cc1	0	-10	-5	0	1	6	·	·
CCOc1ccc(-c2[nH]ncc2Oc2ccccc2OCC)c(O)c1	1	26*	7	1	8	-9	8	2
O=[N+]([O-])c1cc([N+](=O)[O-])c2c(=Nc3ccccc3)n(-c3ccccc3)n(O)c2c1	2	25*	4	11	5	17	0	1
COc1ccc2[nH]cc(CCNS(=O)(=O)c3ccc(NC(C)=O)cc3)c2c1	1	-4	-5	3	-2	-5	·	·
SMILES	GRIN3A LBD mod	ADAM10 inh	ADAM17 inh	MT1-MMP act inh	MPTP inh	SKN-1 block	ADAM10 confirm	ADAM17 counter
COc1cc(OC)c(C2CC(=O)N3CN(c4ccccc4)CSC3=C2C#N)cc1OC (configuration not stated)	-1	24*	0	-2	6	7	2	1
COCCCN(C(=O)c1cc2c(s1)CCCCC2)c1c(N)n(Cc2ccccc2)c(=O)[nH]c1=O	-4	20*	3	0	2	-1	-1	0
N#Cc1c(NC(=O)CSc2n[nH]c(N)n2)oc(-c2ccccc2)c1-c1ccccc1	2	20*	7	0	1	4	4	3
CNC(=S)N/N=C/c1cn(CCOc2ccc(OC)cc2)c2ccccc12	-2	20*	5	2	2	11	12	5
COc1ccc(NC(=O)CN(C)C(=O)c2cn(-c3ccccc3)nc2-c2ccc(OC)cc2)cc1	-7	26*	7	0	-1	5	0	1
O=C(Oc1cccc(NC(=O)c2ccco2)c1)c1cccc(S(=O)(=O)N2CCCCC2)c1	-4	21*	5	8	3	28	7	1
COc1ccccc1NC(=O)C1=C(C)Nc2nc(-c3ccccc3)nn2C1c1ccccn1 (configuration not stated)	1	67*	2	7	0	2	1	0
Cc1onc(-c2ccccc2)c1C(=O)NC(=S)NNC(=O)c1cccnc1	-3	24*	5	6	-15	13	5	1
CCOc1ccc(-c2nc(N)ncc2Oc2ccccc2Br)c(O)c1	-4	21*	4	-11	-9	23	6	2
O=C(O)/C=C/C(=O)Nc1ccc(N2CCOCC2)nc1N1CCOCC1	-1	-12	-1	-2	2	11	·	·
C=CC[C@@H](CC(=O)N(CCO)Cc1ccccc1)C(=O)N[C@@H](COC(=O)[C@@H](CC=C)Cc1ccc(F)cc1)Cc1c[nH]c2ccccc12	4	18	8	-28	1	2	·	·
COC(=O)C(Cc1cnc(Cl)s1)(C(=O)OC)c1ccc(C(F)(F)F)cc1[N+](=O)[O-]	2	20*	5	-5	2	8	4	0
